# Source: ChEMBL document CHEMBL2417366, “Synthesis of novel isothiazolopyridines and their in vitro evaluation against Mycobacterium and Propionibacterium acnes” (Bioorg Med Chem, 2013)
# The source made the active and inactive calls. The calls are words filed in the database; no cut-off is given here.
# Columns and labels:
# [1] = test system: Mycobacterium tuberculosis; test: Antibacterial activity against Mycobacterium tuberculosis H37Rv assessed as growth inhibition at 6.25 ug/mL by BACTEC 460 radiometric assay relative to control; format: functional; details: read-out: GI
# Method in brief: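 M. tuberculosis H37Rv grown in BACTEC 12B medium and tested once at 6.25 μg/mL in a primary screen. Growth was read radiometrically on the BACTEC 460 system and reported as % inhibition.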
# [2] = test system: Vero; test: Cytotoxicity against African green monkey Vero cells; format: cell-based; details: Chlorocebus sabaeus
# Method in brief: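 VERO cells were exposed to serially diluted compound, starting at 10 x MIC where solubility in culture medium allowed. IC50 was determined, and the selectivity index was taken as VERO IC50 divided by the M. tuberculosis H37Rv MIC.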
# [3] = test system: Mycobacterium avium; test: Antibacterial activity against Mycobacterium avium assessed as growth inhibition at 12.5 ug/mL relative to control; format: functional, organism-based
# [4] = Selectivity index, ratio of IC50 for African green monkey Vero cells to MIC99 for Mycobacterium tuberculosis H37Rv; format: functional
# Method in brief: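 Cytotoxicity was measured in VERO cells by serial dilution starting at 10× MIC where solubility in culture medium allowed, giving an IC50. SI = VERO IC50 ÷ MIC (99% inhibition) against M. tuberculosis H37Rv from the BACTEC 460 radiometric assay.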
# [5] = test system: Mycobacterium tuberculosis; test: Antibacterial activity against Mycobacterium tuberculosis H37Rv assessed as growth inhibition by BACTEC 460 radiometric assay; format: functional
# Method in brief: (§1)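 Serial dilutions started at 6.25 μg/mL against H37Rv in BACTEC 12B medium, read on the BACTEC 460 radiometric system. MIC was taken as the lowest concentration inhibiting 99% of the inoculum.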
# [6] = test system: Cutibacterium acnes; test: Antibacterial activity against Propionibacterium acnes PCM 2400 assessed as growth inhibition up to 250 ug/mL after 48 hrs by microplate Alamar blue assay; format: functional, organism-based
# [7] = test system: Mycobacterium tuberculosis; test: Antibacterial activity against Mycobacterium tuberculosis H37Rv assessed as growth inhibition up to 250 ug/mL by BACTEC 460 radiometric assay; format: functional, organism-based
# [8] = test system: Cutibacterium acnes; test: Antibacterial activity against Propionibacterium acnes PCM 2400 assessed as growth inhibition after 48 hrs by microplate Alamar blue assay; format: functional; details: PCM 2400, 48 h
# [9] = test system: Mycolicibacterium fortuitum; test: Induction of Mycobacterium fortuitum PCM 672 replication at 0.97 to 250 ug/mL after 48 hrs by microplate Alamar blue assay relative to control; format: organism-based
# Method in brief: (§2)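 M. fortuitum PCM 672 pre-grown in liquid 79 medium at 37°C for 24 h under aerobic conditions, then diluted to about 2 x 10^5 cfu/mL. Compounds were DMSO stocks (1 mg/mL) diluted in medium, tested at 0.97-250 µg/mL. Incubated at 37°C for 48 h, then Alamar Blue plus 20% Tween 80 added for 2 h more. Read by fluorescence. MIC was the lowest concentration preventing the blue-to-pink change (≥90% growth inhibition). Run two or three times; means and standard error reported.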
# [10] = test system: Mycobacterium avium; test: Antibacterial activity against Mycobacterium avium assessed as growth inhibition at 2 ug/mL relative to control; format: functional; details: read-out: GI
# [11] = test system: Mycolicibacterium fortuitum; test: Bacteriostatic activity against Mycobacterium fortuitum PCM 672 at 0.97 to 250 ug/mL after 48 hrs by microplate Alamar blue assay relative to control; format: functional; method in brief: as §2
# [12] = test system: Mycolicibacterium fortuitum; test: Antibacterial activity against Mycobacterium fortuitum PCM 672 assessed as growth inhibition up to 250 ug/mL after 48 hrs by microplate Alamar blue assay; format: functional, organism-based; method in brief: as §2
# [13] = test system: Mycolicibacterium fortuitum; test: Antibacterial activity against Mycobacterium fortuitum PCM 672 assessed as growth inhibition after 48 hrs by microplate Alamar blue assay; format: functional; details: PCM 672, 48 h; method in brief: as §2
# [14] = test system: Mycobacterium tuberculosis; test: Antibacterial activity against Mycobacterium tuberculosis assessed as growth inhibition; format: functional
# [15] = test system: Mycobacterium avium; test: Antibacterial activity against Mycobacterium avium assessed as growth inhibition; format: functional
# [16] = test system: Cutibacterium acnes; test: Induction of Propionibacterium acnes PCM 2400 replication at 0.97 to 250 ug/mL after 48 hrs by microplate Alamar blue assay relative to control; format: organism-based
# [17] = test system: Mycobacterium tuberculosis; test: Antibacterial activity against Mycobacterium tuberculosis H37Rv assessed as growth inhibition; format: functional; details: for MIC: Mycobacterium tuberculosis, H37Rv; method in brief: as §1
# [18] = test system: Mycobacterium tuberculosis; test: Antibacterial activity against Mycobacterium tuberculosis H37Rv assessed as growth inhibition at 0.125 ug/mL by BACTEC 460 radiometric assay relative to control; format: functional; details: read-out: GI
# [19] = test system: Cutibacterium acnes; test: Induction of Propionibacterium acnes PCM 2400 replication at 15.6 ug/mL after 48 hrs by microplate Alamar blue assay relative to control; format: organism-based
# [20] = test system: Cutibacterium acnes; test: Induction of Propionibacterium acnes PCM 2400 replication at 3.9 to 15.6 ug/mL after 48 hrs by microplate Alamar blue assay relative to control; format: organism-based
# [21] = test system: Mycolicibacterium fortuitum; test: Induction of Mycobacterium fortuitum PCM 672 replication at 15.6 to 31.25 ug/mL after 48 hrs by microplate Alamar blue assay relative to control; format: organism-based; method in brief: as §2
# [22] = test system: Cutibacterium acnes; test: Bacteriostatic activity against Propionibacterium acnes PCM 2400 at 0.97 to 250 ug/mL after 48 hrs by microplate Alamar blue assay relative to control; format: functional
smiles,measurement,setting,value
Cc1cc(C)c2c(=O)n(CCCN3CCN(c4cccc(Cl)c4)CC3)sc2n1,inhibition of growth at 6.25 µg/mL,[1],100%
same,IC50,[2],3.3 µg/mL
same,growth inhibition (GI),[3],inactive
same,Selectivity Index,[4],0.53
same,MIC99,[5],6.25 µg/mL
Cc1cc(C)c2c(=O)n(CN(Cc3ccc(Cl)cc3)Cn3sc4nc(C)cc(C)c4c3=O)sc2n1,growth inhibition (GI),[6],inactive
same,growth inhibition (GI),[7],inactive
CCNC(=O)OCCOc1nsc2nc(C)cc(C)c12,inhibition of growth at 6.25 µg/mL,[1],6%
same,growth inhibition (GI),[6],inactive
same,MIC50,[8],184 µg/mL
same,Activity,[9],10%
CC[C@H]1OC(=O)[C@H](C)[C@@H](O[C@H]2C[C@@](C)(OC)[C@@H](O)[C@H](C)O2)[C@H](C)[C@@H](O[C@@H]2O[C@H](C)C[C@H](N(C)C)[C@H]2O)[C@](C)(OC)C[C@@H](C)C(=O)[C@H](C)[C@@H](O)[C@]1(C)O [CLARITHROMYCIN],inhibition of growth at 2 µg/mL,[10],98%
Cc1cc(C)c2c(=O)n(CCOC(=O)Nc3ccccc3)sc2n1,inhibition (INH),[11],42%
same,growth inhibition (GI),[12],inactive
same,inhibition of growth at 6.25 µg/mL,[1],12%
same,growth inhibition (GI),[6],inactive
Cc1cc(C)c2c(=O)n(CCOCCOc3ccccc3)sc2n1,inhibition of growth at 6.25 µg/mL,[1],100%
same,IC50,[2],4.1 µg/mL
same,Selectivity Index,[4],0.68
same,MIC99,[5],6.25 µg/mL
Cc1cc(C)c2c(OCCOC(=O)Nc3ccccc3)nsc2n1,growth inhibition (GI),[12],inactive
same,growth inhibition (GI),[6],inactive
same,growth inhibition (GI),[7],inactive
Cc1cc(C)c2c(OCCOC(=O)NC(C)(C)C)nsc2n1,inhibition of growth at 6.25 µg/mL,[1],16%
Cc1cc(C)c2c(=O)n(CC(O)CN3CCN(c4cccc(C(F)(F)F)c4)CC3)sc2n1 (stereo not drawn),inhibition of growth at 6.25 µg/mL,[1],100%
same,IC50,[2],4.2 µg/mL
same,growth inhibition (GI),[3],inactive
same,Selectivity Index,[4],2.69
same,MIC99,[5],1.56 µg/mL
Cc1cc(C)c2c(=O)n(CC(O)CN3CCC(Cc4ccccc4)CC3)sc2n1 (stereo not drawn),inhibition of growth at 6.25 µg/mL,[1],100%
same,IC50,[2],1.6 µg/mL
same,Selectivity Index,[4],0.25
same,MIC99,[5],6.25 µg/mL
CCCCNC(=O)OCCn1sc2nc(C)cc(C)c2c1=O,growth inhibition (GI),[12],inactive
same,growth inhibition (GI),[6],inactive
same,growth inhibition (GI),[7],inactive
same,MIC50,[13],125 µg/mL
COc1ccccc1CN(Cn1sc2nc(C)cc(C)c2c1=O)Cn1sc2nc(C)cc(C)c2c1=O,growth inhibition (GI),[6],inactive
same,MIC50,[8],38 µg/mL
same,growth inhibition (GI),[7],inactive
same,MIC50,[13],< 1 µg/mL
same,MIC90,[13],< 1 µg/mL
Cc1cc(C)c2c(=O)n(CN3CCN(c4ccc([N+](=O)[O-])cc4)CC3)sc2n1,growth inhibition (GI),[12],inactive
same,growth inhibition (GI),[6],inactive
same,MIC,[14],< 1 µg/mL
same,MIC,[15],< 1 µg/mL
same,MIC50,[13],197 µg/mL
Cc1cc(C)c2c(=O)n(CN(Cc3ccccc3Cl)Cn3sc4nc(C)cc(C)c4c3=O)sc2n1,growth inhibition (GI),[6],inactive
same,growth inhibition (GI),[7],inactive
COc1ccc(CN(Cn2sc3nc(C)cc(C)c3c2=O)Cn2sc3nc(C)cc(C)c3c2=O)cc1,growth inhibition (GI),[7],inactive
same,Activity,[16],10%
Cc1cc(C)c2c(=O)n(CC(=O)N3CCN(C)CC3)sc2n1,inhibition of growth at 6.25 µg/mL,[1],100%
same,IC50,[2],7 µg/mL
same,Selectivity Index,[4],1.12
same,MIC99,[5],6.25 µg/mL
O=c1c2ccccc2sn1CO,growth inhibition (GI),[17],100%
same,MIC,[17],12.5 µg/mL
CC[C@H]1OC(=O)[C@H](C)[C@@H](O[C@H]2C[C@@](C)(OC)[C@@H](O)[C@H](C)O2)[C@H](C)[C@@H](O[C@@H]2O[C@H](C)C[C@H](N(C)C)[C@H]2O)[C@](C)(O)C[C@@H](C)C(=O)[C@H](C)[C@@H](O)[C@]1(C)O [ERYTHROMYCIN],MIC50,[8],< 1 µg/mL
same,MIC90,[8],< 1 µg/mL
CCNC(=O)OCCn1sc2nc(C)cc(C)c2c1=O,inhibition of growth at 6.25 µg/mL,[1],17%
same,growth inhibition (GI),[6],inactive
same,MIC50,[8],6.9 µg/mL
Cc1cc(C)c2c(=O)n(CO)sc2n1,growth inhibition (GI),[17],65%
same,MIC,[17],12.5 µg/mL
CO[C@H]1/C=C/O[C@@]2(C)Oc3c(C)c(O)c4c(O)c(c(/C=N/N5CCN(C)CC5)c(O)c4c3C2=O)NC(=O)/C(C)=C\C=C\[C@H](C)[C@H](O)[C@@H](C)[C@@H](O)[C@@H](C)[C@H](OC(C)=O)[C@@H]1C [RIFAMPIN],inhibition of growth at 0.125 µg/mL,[18],98%
same,IC50,[2],58 µg/mL
same,MIC99,[5],0.125 µg/mL
Cc1cc(C)c2c(=O)n(CCN3CCN(c4ccc([N+](=O)[O-])cc4)CC3)sc2n1,inhibition (INH),[11],40%
same,growth inhibition (GI),[12],inactive
same,MIC50,[8],< 1 µg/mL
same,MIC90,[8],< 1 µg/mL
same,MIC,[14],< 1 µg/mL
same,MIC,[15],< 1 µg/mL
Cc1cc(C)c2c(=O)n(CN(Cc3ccccc3)Cn3sc4nc(C)cc(C)c4c3=O)sc2n1,inhibition of growth at 6.25 µg/mL,[1],6%
same,Activity,[19],10%
Cc1cc(C)c2c(OCCOCCOc3ccccc3)nsc2n1,growth inhibition (GI),[6],inactive
same,growth inhibition (GI),[7],inactive
CCCCNC(=O)OCCOc1nsc2nc(C)cc(C)c12,Activity,[20],> 50%
same,growth inhibition (GI),[12],inactive
same,growth inhibition (GI),[7],inactive
same,MIC50,[13],125 µg/mL
NNC(=O)c1ccncc1 [ISONIAZID],MIC50,[13],0.322 µg/mL
same,MIC90,[13],> 250 µg/mL
Cc1cc(C)c2c(=O)n(CCOC(=O)NC(C)(C)C)sc2n1,MIC90,[8],3.2 µg/mL
same,Activity,[21],10%
same,growth inhibition (GI),[7],inactive
COc1ccc(CN(Cn2sc3nc(C)cc(C)c3c2=O)Cn2sc3nc(C)cc(C)c3c2=O)cc1OC,inhibition (INH),[11],21%
same,growth inhibition (GI),[12],inactive
same,inhibition of growth at 6.25 µg/mL,[1],8%
same,Activity,[16],10%
Cc1cc(C)c2c(=O)n(CN(Cc3ccccn3)Cn3sc4nc(C)cc(C)c4c3=O)sc2n1,inhibition (INH),[22],36%
same,inhibition of growth at 6.25 µg/mL,[1],4%
same,growth inhibition (GI),[6],inactive
